Measurements taken from ChEMBL document CHEMBL1799999, “N-benzoylated phenoxazines and phenothiazines: synthesis, antiproliferative activity, and inhibition of tubulin polymerization” (J Med Chem, 2011).
The source made the active and inactive calls. The calls are words filed in the database; no cut-off is given here.

Assays:
cells = details: Homo sapiens, 451Lu, 48 h
BT-549 = test: Antiproliferative activity against human BT549 cells after 48 hrs by alamar blue assay; format: functional, cell-based; details: BT-549, 48 h
Procedure, shortened: (§1)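 Cells seeded in growth medium and grown 24 h at 37 °C/5% CO2. 10 mM DMSO stocks diluted in half-log steps into medium, final DMSO 0.316%. After 45 h of compound exposure, AlamarBlue (resazurin) added for a further 3 h, giving 48 h total. Fluorescence read at 590 nm against untreated and cell-free blanks. At least two replicates; IC50 by nonlinear regression.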

NCI-H460 = test: Antiproliferative activity against human NCI-H460 cells after 48 hrs by alamar blue assay; format: functional, cell-based; details: NCI-H460, 48 h
Procedure, shortened: as §1

DLD-1 = test: Antiproliferative activity against human DLD1 cells after 48 hrs by alamar blue assay; format: functional, cell-based; details: DLD-1, 48 h
Procedure, shortened: as §1

COLO 205 [1] = test: Antiproliferative activity against human COLO205 cells after 48 hrs by alamar blue assay; format: functional, cell-based; details: COLO 205, 48 h
Procedure, shortened: as §1

SK-OV-3 = test: Antiproliferative activity against human SKOV3 cells after 48 hrs by alamar blue assay; format: functional, cell-based; details: SK-OV-3, 48 h
Procedure, shortened: as §1

SW480 = test: Antiproliferative activity against human SW480 cells after 48 hrs by alamar blue assay; format: functional, cell-based; details: SW480, 48 h
Procedure, shortened: as §1

K562 [2] = test: Antiproliferative activity against human K562 cells after 48 hrs by hemocytometric analysis; format: functional, cell-based; details: K562, 48 h
Procedure, shortened: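 K562 cells in RPMI 1640 with 10% FBS at 37 °C/5% CO2, plated at 2 × 10^5 cells/mL. Compounds in DMSO/methanol 1:1, final vehicle 0.5%. Cells counted in a Neubauer hemocytometer after 48 h and expressed as % of untreated control. Triplicate wells, three experiments; IC50 by nonlinear regression.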

Potorous tridactylus = test: Inhibition of tubulin polymerization in Potorous tridactylus Ptk2 cells assessed as destruction of microtubule network at 5 uM after 1 hr by immunofluorescence assay
Procedure, shortened: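 PtK2 cells exposed 1 h to 5 μM compound in RPMI medium with 2% DMSO; solvent-only controls. Microtubules labelled with Cy3-anti-tubulin antibody and examined by immunofluorescence microscopy.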

Tubulin = Tubulin (Sus scrofa, UniProt P02554+P02550); test: Inhibition of pig tubulin polymerization determined after 45 mins at 37 degC by turbidimetric analysis; format: protein assay
Procedure, shortened: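 Microtubule protein (80–90% tubulin with MAPs) from porcine brain, isolated by two cold/warm cycles. Buffer: 20 mM PIPES pH 6.8, 80 mM NaCl, 0.5 mM MgCl2, 1 mM EGTA, 1 mM DTT. Protein at 1.2 mg/mL (about 10 μM tubulin) with 0.6 mM GTP, 1% DMSO, 37 °C.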

[3] = Antiproliferative activity against human resting PBMC after 72 hrs by sulforhodamine staining method; format: cell-based
Procedure, shortened: (§2)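 Panel of 83 solid-tumour lines plus resting PBMC, run by the DTP NCI sulforhodamine B staining protocol. Compound exposure 72 h, concentrations from 0.0001 to 10 μM. GI50 taken per line; z-scores computed relative to the panel mean GI50.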

ASPC1 = test: Antiproliferative activity against human AsPC1 cells after 72 hrs by sulforhodamine staining method; format: functional; details: ASPC1, 72 h
Procedure, shortened: as §2

K562 [4] = test: Cell cycle arrest in human K562 cells assessed as accumulation at G2/M phase at 30 nM after 24 hrs by flow cytometric analysis; format: functional, cell-based
Procedure, shortened: (§3)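 K562 cells (2 × 10^5/mL) exposed to graded concentrations for 24 h at 37 °C; vehicle DMSO/MeOH 1:1. Washed in PBS, fixed in ice-cold 70% ethanol, stained 30 min with propidium iodide 0.02 mg/mL plus RNase 0.2 mg/mL. DNA content read by flow cytometry with 488 nm excitation; G2/M fraction scored.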

K562 [5] = test: Cell cycle arrest in human K562 cells assessed as accumulation at G2/M phase at 0.003 to. 1 ug/ml after 24 hrs by flow cytometric analysis; format: functional, cell-based
Procedure, shortened: as §3

COLO-678 = test: Antiproliferative activity against human COLO-678 cells after 72 hrs by sulforhodamine staining method; format: functional; details: COLO-678, 72 h
Procedure, shortened: as §2

[6] = Antiproliferative activity against human MDA-MB-436 cells after 72 hrs by sulforhodamine staining method; format: functional; details: MDA-MB-436, 72 h
Procedure, shortened: as §2

MIA PaCa-2 = test: Antiproliferative activity against human MIAPaCa2 cells after 72 hrs by sulforhodamine staining method; format: functional; details: MIA PaCa-2, 72 h
Procedure, shortened: as §2

HT-1080 = test: Antiproliferative activity against human HT1080 cells after 72 hrs by sulforhodamine staining method; format: functional; details: HT-1080, 72 h
Procedure, shortened: as §2

[7] = Antiproliferative activity against human MT3 cells after 72 hrs by sulforhodamine staining method; format: functional; details: MT-3, 72 h
Procedure, shortened: as §2

SK-MEL-28 = test: Antiproliferative activity against human SK-MEL-28 cells after 72 hrs by sulforhodamine staining method; format: functional; details: SK-MEL-28, 72 h
Procedure, shortened: as §2

COLO 205 [8] = test: Antiproliferative activity against human COLO205 cells after 72 hrs by sulforhodamine staining method; format: functional; details: COLO 205, 72 h
Procedure, shortened: as §2

A-375 = test: Antiproliferative activity against human A375 cells after 72 hrs by sulforhodamine staining method; format: functional; details: A-375, 72 h
Procedure, shortened: as §2

SK-N-SH = test: Antiproliferative activity against human SK-N-SH cells after 72 hrs by sulforhodamine staining method; format: functional
Procedure, shortened: as §2

HT-29 = test: Antiproliferative activity against human HT-29 cells after 72 hrs by sulforhodamine staining method; format: functional; details: HT-29, 72 h
Procedure, shortened: as §2

BXPC-3 = test: Antiproliferative activity against human BxPC3 cells after 72 hrs by sulforhodamine staining method; format: functional; details: BXPC-3, 72 h
Procedure, shortened: as §2

IGROV-1 = test: Antiproliferative activity against human IGROV1 cells after 72 hrs by sulforhodamine staining method; format: functional; details: IGROV-1, 72 h
Procedure, shortened: as §2

5637 = test: Antiproliferative activity against human 5637 cells after 72 hrs by sulforhodamine staining method; format: functional; details: Homo sapiens, 5637, 72 h
Procedure, shortened: as §2

SK-N-AS = test: Antiproliferative activity against human SK-N-AS cells after 72 hrs by sulforhodamine staining method; format: functional
Procedure, shortened: as §2

MG-63 = test: Antiproliferative activity against human MG63 cells after 72 hrs by sulforhodamine staining method; format: functional; details: MG-63, 72 h
Procedure, shortened: as §2

RD = test: Antiproliferative activity against human RD cells after 72 hrs by sulforhodamine staining method; format: functional
Procedure, shortened: as §2

| SMILES | IC50 (cells) | IC50 (BT-549) | IC50 (NCI-H460) | IC50 (DLD-1) | IC50 (COLO 205 [1]) | IC50 (SK-OV-3) | IC50 (SW480) | IC50 (K562 [2]) | IC50 (Tubulin) | other results |
| --- | --- | --- | --- | --- | --- | --- | --- | --- | --- | --- |
| COC(=O)Nc1nc2cc(C(=O)c3cccs3)ccc2[nH]1 [NOCODAZOLE] | 72 nM | 69 nM | 68 nM | 190 nM | 88 nM | 80 nM | 120 nM |  |  |  |
| COc1ccc(C(=O)N2c3ccccc3Oc3ccc(Cl)cc32)cc1O | 27 nM | 320 nM | 390 nM | 230 nM | 2680 nM | 170 nM | 240 nM | 80 nM | 730 nM | inhibition (Potorous tridactylus): Active; GI50 at 72 h [3]: > 10000 nM; GI50 (ASPC1): > 10000 nM |
| COc1ccc(C(=O)N2c3ccccc3Oc3cc(C#N)ccc32)cc1 | 2 nM | 8 nM | 15 nM | 9 nM | 6 nM | 6 nM | 8 nM | 14 nM | 730 nM | GI50 at 72 h [3]: > 10000 nM; GI50 (ASPC1): > 10000 nM; Activity (K562 [4]): Active; Activity (K562 [5]): Active |
| CC(=O)O[C@H]1C(=O)[C@@]2(C)[C@H]([C@H](OC(=O)c3ccccc3)[C@]3(O)C[C@H](OC(=O)[C@H](O)[C@@H](NC(=O)c4ccccc4)c4ccccc4)C(C)=C1C3(C)C)[C@]1(OC(C)=O)CO[C@@H]1C[C@@H]2O [PACLITAXEL] |  | 6 nM | 4 nM | 50 nM | 5 nM | 6 nM | 11 nM |  |  |  |
| O=C(c1ccc(Cl)cc1)N1c2ccccc2Oc2ccc(Cl)cc21 |  |  |  |  |  |  |  | 20000 nM | 2420 nM |  |
| c1ccc2c(c1)Nc1ccccc1O2 [PHENOXAZINE] |  |  |  |  |  |  |  | > 30000 nM | > 10000 nM |  |
| COc1ccc(C(=O)N2c3ccccc3Sc3ccccc32)cc1 |  |  |  |  |  |  |  | 330 nM | 2230 nM |  |
| COc1cc(C(=O)N2c3ccccc3Sc3ccccc32)cc(OC)c1OC |  |  |  |  |  |  |  | 1860 nM | 4960 nM |  |
| CN(C)c1ccc(C(=O)N2c3ccccc3Oc3ccc(Cl)cc32)cc1 |  |  |  |  |  |  |  | 1210 nM | 880 nM |  |
| Clc1ccc2c(c1)Nc1ccccc1O2 |  |  |  |  |  |  |  | > 30000 nM | > 10000 nM |  |
| COc1ccc(C(=O)N2c3ccccc3Oc3ccccc32)cc1 | 60 nM | 120 nM | 270 nM | 250 nM | 240 nM | 210 nM | 240 nM | 33 nM | 1100 nM |  |
| COc1cc2c(c(OC)c1OC)-c1ccc(OC)c(=O)cc1[C@@H](NC(C)=O)CC2 [COLCHICINE] | 17 nM | 23 nM | 27 nM | 89 nM | 21 nM | 29 nM | 30 nM |  |  | inhibition (Potorous tridactylus): Active; Activity (K562 [5]): Active |
| COc1ccc(C(=O)N2c3ccccc3Sc3ccc(OC)cc32)cc1 |  |  |  |  |  |  |  | 970 nM | 3230 nM |  |
| COc1ccc(C(=O)N2c3ccccc3[S+]([O-])c3ccc(Cl)cc32)cc1 (centres undefined) |  |  |  |  |  |  |  | 1400 nM | 2790 nM |  |
| COc1ccc(C(=O)N2c3ccccc3S(=O)(=O)c3ccccc32)cc1O |  |  |  |  |  |  |  | 180 nM | 3000 nM |  |
| COc1ccc(C(=O)N2c3ccccc3[S+]([O-])c3ccc(OC)cc32)cc1 (centres undefined) |  |  |  |  |  |  |  | 1650 nM | 23310 nM |  |
| COc1ccc(C(=O)N2c3ccccc3Sc3ccc(SC)cc32)cc1 |  |  |  |  |  |  |  | 3620 nM | 1430 nM |  |
| COc1ccc(C(=O)N2c3ccccc3Oc3ccc(Cl)cc32)cc1 | 90 nM | 330 nM | 680 nM | 540 nM | 430 nM | 350 nM | 530 nM | 140 nM | 570 nM |  |
| COc1cc(C(=O)N2c3ccccc3Oc3ccc(Cl)cc32)cc(OC)c1O |  |  |  |  |  |  |  | 4630 nM | 680 nM |  |
| COc1ccc(C(=O)N2c3cc(Cl)ccc3Oc3ccc(Cl)cc32)cc1 |  |  |  |  |  |  |  | 490 nM | 700 nM |  |
| COc1ccc(C(=O)N2c3ccccc3Oc3cc(C#N)ccc32)cc1O | 6 nM | 16 nM | 40 nM | 16 nM |  | 24 nM | 29 nM | 11 nM | 520 nM | GI50 (COLO-678): 62.3 nM; GI50 [6]: 1130 nM; GI50 (MIA PaCa-2): 8410 nM; GI50 (HT-1080): 2.6 nM; GI50 [7]: 95.1 nM; GI50 (SK-MEL-28): 2 nM; GI50 (COLO 205 [8]): 4260 nM; GI50 (A-375): 2.7 nM; GI50 at 72 h [3]: > 10000 nM; GI50 (SK-N-SH): 1.8 nM; GI50 (HT-29): 5600 nM; GI50 (ASPC1): > 10000 nM; Activity (K562 [4]): Active; GI50 (BXPC-3): 2250 nM; GI50 (IGROV-1): 63.3 nM; GI50 5637: 1.9 nM; GI50 (SK-N-AS): 1.8 nM; GI50 (MG-63): 1.8 nM; Activity (K562 [5]): Active; GI50 (RD): 2 nM |
